{"source": "ChEMBL document CHEMBL4330169", "about": "“Bioactive Diterpenoids from the Stems of Euphorbia royleana” (J Nat Prod, 2019)"}
{"tested_on": "BV-2", "assay": "Anti-inflammatory activity in mouse BV2 cells assessed as reduction in LPS-induced nitric oxide production by Griess assay", "assay_type": "functional, cell-based", "outline": "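NO release from LPS-stimulated BV-2 cells was measured by the Griess reaction, and IC50 values were derived. SMT (2-methyl-2-thiopseudourea, sulfate) served as the positive control. Data come from three experiments. The procedure otherwise follows a previously published method.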", "units": {"IC50": "µM"}}
{"compound": "CSC(=N)N", "IC50": 3.7}
{"compound": "CC(=O)O[C@H]1C2=C(C[C@H]3OC(=O)C(C)=C13)[C@@]1(C)[C@H](CC2)C(C)(C)CC[C@@H]1O", "IC50": "> 50"}
{"compound": "C=C1C[C@@]23CC[C@@H]4C(C)(C)C(=O)CC[C@@]4(C)[C@@H]2C[C@@H]1[C@@H](O)C3=O", "IC50": "> 50"}
{"compound": "CCC(C)C(=O)OC[C@]1(C)C(=O)CC[C@@]2(C)[C@@H]3CC[C@@H]4C[C@@]3(CC[C@@H]21)C[C@@]4(O)CO", "note": "(stereo partly specified)", "IC50": 32.6}
{"compound": "C/C=C(/C)C(=O)O[C@H]1C(C)=C[C@]23C(=O)[C@@H](C=C(C)[C@@H](O)[C@]12O)[C@H]1[C@@H](C[C@H]3C)[C@@]1(C)COC(=O)/C(C)=C/C", "IC50": 28.6}
{"compound": "C=C[C@@]1(C)C=C2CC[C@@H]3[C@@](C)(C=O)[C@H](O)CC[C@@]3(C)[C@@H]2C[C@@H]1O", "IC50": 32.3}
{"compound": "C=C1C[C@@]23CC[C@@H]4C(C)(C)[C@H](O)CC[C@@]4(C)[C@@H]2C[C@@H]1[C@@H](O)C3=O", "IC50": "> 50"}
{"compound": "CC1=C2C=C3CC[C@@H]4C(C)(C)CC[C@H](O)[C@@]4(C)[C@@H]3C[C@@H]2OC1=O", "IC50": 38.4}
{"compound": "CC1=C2C=C3CC[C@@H]4[C@@](C)(CO)CC[C@H](O)[C@@]4(C)[C@@H]3C[C@H]2OC1=O", "IC50": "> 50"}
{"compound": "C/C=C(/C)C(=O)O[C@H]1C(C)=C[C@]23C(=O)[C@@H](C=C(C)[C@@H](O)[C@]12O)[C@H]1[C@@H](C[C@H]3C)[C@@]1(C)COC(=O)c1ccccc1", "IC50": 14.5}
{"compound": "C[C@H]1C(=O)CC[C@]2(C)[C@@H]1CC[C@@]13CC[C@@H](C[C@H]12)[C@](O)(CO)C3", "IC50": "> 50"}
{"compound": "C/C=C(\\C)C(=O)OC[C@]1(C)C(=O)CC[C@@]2(C)[C@@H]3CC[C@@H]4C[C@@]3(CC[C@@H]21)C[C@@]4(O)CO", "IC50": 19.3}
{"compound": "CC1=C2[C@@H](O)C3=C(C[C@H]2OC1=O)[C@@]1(C)[C@H](CC3)C(C)(C)CC[C@@H]1O", "IC50": "> 50"}
{"compound": "CO[C@H]1[C@H]2[C@@H]([C@@H](OC(C)=O)[C@@H](C)C(=O)[C@@]34C[C@H](C)[C@H](OC(C)=O)[C@]3(/C=C(\\C)[C@H]1O)O4)C2(C)C", "IC50": "> 50"}
{"compound": "CC(=O)O[C@@H]1[C@@H]2[C@H]([C@H](OC(=O)c3ccccc3)[C@H](OC(C)=O)/C(C)=C/[C@@]34O[C@@]3(C[C@H](C)[C@@H]4OC(C)=O)C(=O)[C@@H]1C)C2(C)C", "IC50": "> 50"}
{"compound": "C=C1C[C@@]23CC[C@@H]4C(C)(C)[C@@H](O)CC[C@@]4(C)[C@@H]2C[C@@H]1[C@@H](O)C3=O", "IC50": "> 50"}
{"compound": "C/C=C(/C)C(=O)O[C@@H]1/C(C)=C/[C@@]23O[C@@]2(C[C@H](C)[C@@H]3O)C(=O)[C@H](C)[C@H](OC(C)=O)[C@@H]2[C@H]([C@@H]1OC)C2(C)C", "IC50": "> 50"}
{"compound": "C=C[C@@]1(C)C=C2CC[C@@H]3[C@@](C)(O)[C@H](O)CC[C@@]3(C)[C@@H]2C[C@@H]1O", "IC50": "> 50"}
{"compound": "CC(=O)OC[C@]1(C)C(=O)CC[C@@]2(C)[C@@H]3C[C@@H]4CC[C@@]3(CC[C@@H]21)C[C@@]4(O)CO", "IC50": "> 50"}
{"compound": "CC(=O)O[C@H]1CCC(C)(C)[C@H]2CCC3=CC4=C(C)C(=O)O[C@@H]4C[C@H]3[C@]12C", "IC50": 12}
{"compound": "C=C[C@]1(C)C=C2CC[C@H]3[C@](C)(C=O)[C@@H](O)CC[C@]3(C)[C@H]2CC1", "note": "[SANDARACOPIMARADIENOLAL]", "IC50": "> 50"}
